Among the data in ChEMBL document CHEMBL1687852, “Steroids with aromatic A-rings from the Hainan soft coral Dendronephthya studeri Ridley” (J Nat Prod, 2011) are Activity values, retold here.

Type in all cases: functional, cell-based
For experiment [1], the system named is Bel-7402. As to the kind of experiment: Cytotoxicity against human Bel7402 at 20 ug/ml by MTT assay. The procedure, abridged:
(§1)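 Growth of the tumour cell lines was tested with compound at concentrations up to 20 μg/mL. The lines were human lung adenocarcinoma A549, BEL-7402, human promyelocytic leukaemia HL-60 and murine lymphocytic leukaemia P388.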
Background: Tetrazolium assays rely on reduction of a dye to a coloured formazan, in cell work by metabolically active cells.

A further experiment concerns A549. As to the kind of experiment: Cytotoxicity against human A549 at 20 ug/ml by SRB assay. A digest of the protocol: as §1
Another experiment relates to HL-60. As to the kind of experiment: Cytotoxicity against human HL60 at 20 ug/ml by MTT assay. The procedure, abridged:
as §1

The next experiment concerns P388. As to the kind of experiment: Cytotoxicity against mouse P388 at 20 ug/ml by MTT assay. The procedure, abridged:
as §1

In experiment [2] the test system is Bel-7402. Kind of experiment: Cytotoxicity against human Bel7402 by MTT assay.

Active and inactive are the calls of the source. The calls are words filed in the database; no cut-off is given here.

`CC(C)[C@@H](C)/C=C/[C@@H](C)[C@H]1CC[C@H]2[C@@H]3CCc4cc(O)ccc4[C@H]3CC[C@]12C`: the result in the experiment on Bel-7402 [1], in the experiment with A549, with HL-60 and in the experiment on P388 was inactive.

Take `CC(C)CCC[C@@H](C)[C@H]1CC[C@H]2[C@@H]3CCc4cc(O)ccc4[C@H]3CC[C@]12C`: the result with Bel-7402 [1], in the experiment on A549, with HL-60 and with P388 was inactive.

As to `CC(C)/C=C/[C@@H](C)[C@H]1CC[C@H]2[C@@H]3CCC4=CC(=O)C=C[C@]4(C)[C@H]3CC[C@]12C`, the result with Bel-7402 [1], in the experiment with A549, in the experiment with HL-60 and in the experiment with P388 was inactive.

In the case of `C=C(CC[C@@H](C)[C@H]1CC[C@H]2[C@@H]3CCc4cc(O)ccc4[C@H]3CC[C@]12C)C(C)C`, the outcome with Bel-7402 [1], in the experiment on A549, in the experiment with HL-60 and in the experiment on P388 was inactive.

Take `CC(C)/C=C/[C@@H](C)[C@H]1CC[C@H]2[C@@H]3CCc4cc(O)ccc4[C@H]3CC[C@]12C`: the result with Bel-7402 [1], with A549, in the experiment on HL-60 and in the experiment on P388 was inactive.

`COC(=O)[C@H](CCCC(C)C)[C@H]1CC[C@H]2[C@@H]3CC[C@H]4CC(=O)C=C[C@]4(C)[C@H]3CC[C@]12C`: in the experiment with Bel-7402 [2], the result was Active.

Regarding `C=C(CC[C@@H](C)[C@H]1CC[C@H]2[C@@H]3CCC4=CC(=O)C=C[C@]4(C)[C@H]3CC[C@]12C)C(C)C`, the outcome in the experiment on Bel-7402 [1], in the experiment with A549, with HL-60 and in the experiment with P388 was inactive.

Turning to `CC(C)C/C=C/[C@@H](C)[C@H]1CC[C@H]2[C@@H]3CCc4cc(O)ccc4[C@H]3CC[C@]12C`, the outcome in the experiment on Bel-7402 [1], in the experiment with A549, with HL-60 and with P388 was inactive.

As for `CC(C)C/C=C/[C@@H](C)[C@H]1CC[C@H]2[C@@H]3CCC4=CC(=O)C=C[C@]4(C)[C@H]3CC[C@]12C`, the outcome in the experiment with Bel-7402 [1], in the experiment with A549, in the experiment on HL-60 and in the experiment on P388 was inactive.

Turning to `CC(C)[C@H](C)/C=C/[C@@H](C)[C@H]1CC[C@H]2[C@@H]3CCc4cc(O)ccc4[C@H]3CC[C@]12C`, the outcome in the experiment with Bel-7402 [1], with A549, with HL-60 and in the experiment with P388 was inactive.

With `CC1CC1/C=C/[C@@H](C)[C@H]1CC[C@H]2[C@@H]3CCc4cc(O)ccc4[C@H]3CC[C@]12C` (stereo partly specified), the result in the experiment with Bel-7402 [1], in the experiment with A549, in the experiment on HL-60 and in the experiment on P388 was inactive.
